Assay outcomes as filed in PubChem.
KCNQ1 pot – potentiators or activators of KCNQ1 channel, primary screen, cell-based, thallium flux, high-throughput. Potassium voltage-gated channel subfamily KQT member 1 (Homo sapiens), P51787. CHO-K1 KCNQ1, thallium flux FluxOR fluorescence; stronger effect = higher value. B-score at 10 µM. 310,000 compounds, 0.35% hits. AID 2648, 2010;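 active = fluorescence ratio B-score, a plate-corrected score, at least three library SD, with initial intensity B-score within 5 SD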
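Schedule – 37 °C overnight plating, 90-min dark dye load, 20-min compound pretreatment · System – stable KCNQ1 CHO-K1 line · Probe or stimulus – thallium- and potassium-containing depolarizing buffer · Measured by – kinetic FluxOR fluorescence, 10 s baseline plus 110 s post-stimulus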
hERG protect – hERG rescue from dofetilide block, primary screen, cell-based, CHO-hERG, FluxOR thallium flux, dofetilide IC70 | Voltage-gated inwardly rectifying potassium channel KCNH2 (Homo sapiens), Q12809 | dofetilide IC70 present | activation (rescue from dofetilide block), less the hit threshold, % at 10 µM | 310,000 compounds, 0.51% hits | AID 1511, 2009;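 active = activation above the mean of controls blocked by dofetilide plus 5 SD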;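 note: thallium influx through hERG after potassium depolarization seen as dye fluorescence rise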
KCNQ1 inh – inhibitors of human KCNQ1 channel, primary screen, cell-based, thallium flux, high-throughput | CHO-K1 KCNQ1, FluxOR thallium flux fluorescence; stronger effect = higher value | B-score at 10 µM | 310,000 compounds, 1.3% hits | AID 2642, 2010;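 active = compounds whose thallium flux B-score, printed positive for inhibition, exceeds three library SD while starting fluorescence stays within three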;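 note: channel opened by potassium depolarization with thallium stimulus after 20 min compound exposure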
KCNK9 block – KCNK9 potassium channel inhibitors, primary screen, HEK293 cells, thallium flux; Potassium channel subfamily K member 9 (Homo sapiens), Q9NPC2; FluxOR thallium flux fluorescence; stronger effect = lower value; B-score at 10 µM; 310,000 compounds, 1.2% hits; AID 488922, 2010;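 active = ratio B-score over 3 SD below the library mean, with starting fluorescence within 5 SD of its mean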;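 note: negative B-score means less thallium flux so channel inhibition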
Target sequence (Q9NPC2 whole entry, looked up): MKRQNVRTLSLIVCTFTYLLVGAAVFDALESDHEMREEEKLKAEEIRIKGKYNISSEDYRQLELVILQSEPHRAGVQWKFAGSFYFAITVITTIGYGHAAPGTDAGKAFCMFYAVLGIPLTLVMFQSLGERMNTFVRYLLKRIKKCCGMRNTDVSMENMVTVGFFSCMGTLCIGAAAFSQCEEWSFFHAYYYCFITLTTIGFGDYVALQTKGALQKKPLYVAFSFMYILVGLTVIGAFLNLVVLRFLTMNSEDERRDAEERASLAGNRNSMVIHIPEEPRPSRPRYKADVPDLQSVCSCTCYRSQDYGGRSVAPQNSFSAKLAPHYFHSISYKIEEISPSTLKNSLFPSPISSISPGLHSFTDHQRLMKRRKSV
KCNK3 block – human KCNK3 channel inhibitors, primary screen, CHO cells, FluxOR thallium flux, B-score; Potassium channel subfamily K member 3 (Homo sapiens), O14649; FluxOR fluorescence; stronger effect = lower value; B-score at 10 µM; 340,000 compounds, 0.84% hits;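 active = B-score under library mean minus 4 SD, starting fluorescence ratio at most library mean plus 5 SD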;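 note: more negative B-score means stronger inhibition of thallium flux through KCNK3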
Target sequence (O14649 whole entry, looked up): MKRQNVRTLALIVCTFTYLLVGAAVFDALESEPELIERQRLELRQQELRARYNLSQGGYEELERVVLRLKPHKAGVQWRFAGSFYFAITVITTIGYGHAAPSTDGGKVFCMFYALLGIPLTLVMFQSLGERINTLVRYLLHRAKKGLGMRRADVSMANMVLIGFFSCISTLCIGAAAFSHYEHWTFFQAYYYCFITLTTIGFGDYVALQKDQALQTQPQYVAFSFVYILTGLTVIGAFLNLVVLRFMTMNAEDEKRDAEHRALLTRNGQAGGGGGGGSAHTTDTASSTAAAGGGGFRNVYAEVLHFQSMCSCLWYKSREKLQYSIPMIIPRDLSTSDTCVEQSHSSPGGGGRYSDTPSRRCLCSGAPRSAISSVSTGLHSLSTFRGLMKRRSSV
KCNQ1 block val – KCNQ1 potassium channel inhibitors, confirmation, cell-based, Tl flux, duplicate; shares compounds with KCNQ1 inh; KCNQ1 cell line, FluxOR thallium flux fluorescence; inhibition, % at 10 µM; 1,600 compounds, 93% hits;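 active = primary screen active, with duplicate mean exceeding buffer control mean plus 3 SD of buffer wells, cut at about 28% in these data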
CHO Tl flux – thallium flux effects in parental CHO cells, counter-screen for KCNQ1 inhibitor project, cell-based, Tl flux. 1,600 compounds, 21% hits. AID 588366, 2011. shares compounds with KCNQ1 inh. fluorescence ratio (Tl flux) at 10 µM. parental CHO-K1, FluxOR thallium flux fluorescence ratio; stronger effect = lower value; zero means no signal rise above baseline;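 active = mean of duplicate thallium-flux fluorescence ratios in parental host cells more than 5 SD below the buffer control mean, cut at about 0.38 in these data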;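 note: ratio is peak minus minimum fluorescence divided by baseline fluorescence; actives read low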
KCNQ1 ephys val – KCNQ1 channel inhibitors, confirmation, orthogonal assay, cell-based, automated electrophysiology; shares compounds with KCNQ1 inh; KCNQ1-CHO cells, automated patch clamp current; calls only at 10 µM; 490 compounds, 20% hits; AID 624120, 2012;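 active = KCNQ1 current drop exceeding 3 SD of negative control wells, seen in both duplicate runs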;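 note: steady state current during a 2 s step from -80 to +40 mV; negative values mean current inhibition and positive values mean potentiation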
KCNQ2 inh – KCNQ2 channel inhibition, selectivity assay for KCNQ1 inhibitor project, cell-based | shares compounds with KCNQ1 inh | KCNQ2 cells, FluxOR thallium flux fluorescence | inhibition, % at 10 µM | 1,600 compounds, 71% hits | AID 651746, 2012;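 active = mean percent inhibition of the KCNQ2 thallium signal more than 5 SD above the buffer-only control wells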;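 note: KCNQ2 expressed in CHO cells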
KCNQ1 KCNE1 spec – KCNQ1/KCNE1 channel inhibition, selectivity assay for KCNQ1 inhibitor project, CHO-K1 cells, thallium flux, FluxOR | AID 652147, 2013 | inhibition, % at 10 µM | 1,600 compounds, 77% hits | shares compounds with KCNQ1 inh | FluxOR thallium flux fluorescence;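 active = mean percent inhibition of duplicate wells above the buffer-only control mean plus 3 SD of those controls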
KCNK9 inh conf – KCNK9 potassium channel inhibitors, confirmation, HEK293 cells, thallium flux, duplicate; shares compounds with KCNK9 block; FluxOR thallium flux fluorescence; inhibition, % at 10 µM; 4,900 compounds, 43% hits;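 active = thallium signal inhibited by more than 5 SD of the compound-free buffer control wells, on both duplicate plates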
Kir21 sel – mouse Kir2.1 channel inhibition, confirmation, selectivity assay for KCNK9 modulator project, cell-based, HEK293, thallium flux; shares compounds with KCNK9 block; Kir2.1 cells, FluxOR thallium flux fluorescence; inhibition, % at 10 µM; 4,900 compounds, 4% hits; AID 492993, 2010;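 active = thallium signal drop more than 5 SD beyond the mean of the no-compound control wells, seen in both duplicate plates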;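 note: signal is fluorescence rise after thallium addition divided by baseline fluorescence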
HEK293 Tl ctr – thallium flux in non-induced HEK293 cells, confirmation, counter-screen for KCNK9 inhibitor project, cell-based, second counter screen, non-induced KCNK9-HEK293; 4,900 compounds, 40% hits; shares compounds with KCNK9 block; inhibition, % at 10 µM; FluxOR thallium flux;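 active = thallium signal drop beyond 5 SD of the untreated control mean, on both duplicate plates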
A number is an active result; - = inactive; . = no result given; + = active, no number. Sampled rows, rich in hits. Any-hit rate of the full collection: about 3.1%.

SMILES	KCNQ1 pot	hERG protect	KCNQ1 inh	KCNK9 block	KCNK3 block	KCNQ1 block val	CHO Tl flux	KCNQ2 inh	KCNQ1 KCNE1 spec	KCNK9 inh conf	Kir21 sel	HEK293 Tl ctr	others
O=C1c2cccc(OCc3ccc(F)cc3)c2CCN1Cc1ccc(F)cc1	-	-	6	-15	-	126	-	115%	148%	66%	-	-	KCNQ1 ephys val=-
Cc1ccc(S(=O)(=O)Oc2ccccc2/C=N/N=C(N)N)cc1	-	-	-	-	-	.	.	.	.	.	.	.
CC1CCCCN1C(=O)c1ccc(CS(=O)(=O)Cc2ccccc2)cc1 (stereo unspecified)	-	-	-	-	-	.	.	.	.	.	.	.
C=C(C)Cn1c(CCNC(=O)C(C)C)nc2ccccc21	-	-	-	-	-	.	.	.	.	-	-	-
O=C1c2[nH]nc(-c3ccccc3O)c2C(c2ccccc2F)N1Cc1ccco1 (stereo unspecified)	-	-	9	-14.8	-9.12	126.5	-	77.7%	116.0%	73.0%	-	33.0%
Cc1cc(C)n(Cc2ccc(Cl)cc2Cl)c(=O)c1S(=O)(=O)c1ccccc1	-	-	8	-11.9	-	81.0	-	80.7%	102.5%	56.5%	-	42.0%
COc1ccc(-c2csc(Nc3ccc(S(=O)(=O)Nc4cc(OC)nc(OC)n4)cc3)n2)cc1	-	-	-	-	-	.	.	.	.	.	.	.
O=C1c2ccccc2OC2(C=Cc3ccccc3O2)N1Cc1ccccc1 (stereo unspecified)	-	-	7	-13.7	-	116.0	0.376	109.0%	157.5%	46.5%	-	34.0%
Cc1ccccc1Cn1c(=N)n(CC(O)c2ccco2)c2ccccc21 (stereo unspecified)	-	-	-	-	-	.	.	.	.	.	.	.
CCc1ccc(OCC(=O)NNC(=O)Cc2c(F)cccc2Cl)cc1	-	-	-	-	-	.	.	.	.	.	.	.
COc1ccc(CNCC(O)(c2ccc(Cl)cc2)c2ccc(Cl)cc2)cc1OC	-	-	-	-	-	.	.	.	.	.	.	.
CCOC(=O)c1sc2nc(CC(=O)OC)nc(N3CCN(c4ccccn4)CC3)c2c1C	-	-	8	-	-	112.0	-	109.7%	140.0%	-	-	-	KCNQ1 ephys val=-
COC(=O)c1ccc(C2C(C#N)=C(N)Oc3cc(N)ccc32)cc1 (stereo unspecified)	-	-	-	-	-	.	.	.	.	.	.	.
N#Cc1c(NC(=O)Cn2c(=O)oc3ccccc32)oc(-c2ccccc2)c1-c1ccccc1	-	-	12	-8.2	-	63.5	-	-	-	-	-	-
COc1ccccc1/C=C/C(=O)c1ccc(Cl)cc1	-	-	-	-	-	.	.	.	.	.	.	.
Cc1ccc(C)c(N2CCN(C(=O)C(Cc3ccccc3)n3cccc3)CC2)c1 (stereo unspecified)	-	-	14	-13	-	116	0.36	103%	166%	58%	-	40%
COc1cccc(CN2CCN(Cc3cc(OC)c(OC)cc3[N+](=O)[O-])CC2)c1	-	-	-	-	-	.	.	.	.	-	-	-
O=C(OCC(=O)c1c[nH]c2ccccc12)c1cccc([N+](=O)[O-])c1	.	.	.	.	-	.	.	.	.	.	.	.
CC(C)Oc1cccc(C(=O)Nc2ccccc2N2CCOCC2)c1	-	-	-	-	-	.	.	.	.	.	.	.
Cc1cc(Cl)ccc1OC(C)C(=O)Nc1ccccc1N1CCOCC1 (stereo unspecified)	-	-	6	-9.3	-	87.5	0.316	101.3%	139.5%	38.5%	44.0%	46.0%
O=C(NCc1ccccc1)c1cccc(COc2ccc3c(c2)CCC3)c1	-	-	7	-	-	98.5	-	112.0%	139.0%	-	-	-	KCNQ1 ephys val=+
COc1ccc(-c2cc3nc(-c4ccccc4)cc(N4CCCC(O)C4)n3n2)cc1 (stereo unspecified)	-	-	9	-	-	104	-	112%	184%	-	-	-	KCNQ1 ephys val=-
Cc1ccc(CNC(=O)c2ccc(CNS(=O)(=O)c3ccc4c(c3)C(C)(C)C(=O)N4C)cc2)o1	-	-	-	-	-	.	.	.	.	-	-	-
O=C(C1=C[C@H](c2ccc(C(F)(F)F)cc2)C[C@H](OCCCCO)O1)N1CCN(Cc2ccccc2)CC1	-	-	-	-	-	.	.	.	.	-	-	-
OC(COC(c1ccccc1)c1ccccc1)CN1CCN(c2cccc(Cl)c2)CC1 (stereo unspecified)	-	-	-	-	-	.	.	.	.	-	-	-
CCc1c(C#N)c(SCCC(=O)Nc2ccc(C)cc2)nc2c1C(=O)CC(C)(C)C2	-	-	7	-	-	93	-	83%	56%	-	-	-	KCNQ1 ephys val=-
CC1(C)Cc2c(C#N)c(N3CCN(C(=O)c4ccccc4)CC3)nc(Cc3ccccc3)c2CO1	-	-	10	-	-	105.5	-	111.0%	128.0%	-	-	-	KCNQ1 ephys val=-
N#C/C(=C/c1ccc(N2CCOCC2)o1)c1ccc(Br)cc1	-	-	16	-12	-	167.0	0.264	-	+	71.0%	36.5%	70.0%
O=C(Nc1ccc(Cl)c(Cl)c1)Nc1ccccc1NS(=O)(=O)c1cccs1	-	-	18	-12.9	-	113.5	-	77.3%	43.0%	44.5%	-	-	KCNQ1 ephys val=-
